The record followed here is ChEMBL document CHEMBL2384953, “Design and synthesis of L- and D-phenylalanine derived rhodanines with novel C5-arylidenes as inhibitors of HCV NS5B polymerase” (Bioorg Med Chem, 2013).

SMILES strings stand for the structures. pIC50: −log10 of the molar value. Where only a bound is given, the exact number is not on record here.

In data set [1] the test system is Hepatitis C virus. Nature of the data set: Inhibition of HCV genotype 1b recombinant NS5B Cdelta21 polymerase assessed as inhibition of radioactive UMP incorporation into nascent RNA using […] template-primer after 1hr by liquid scintillation counting analysis. Details: species or system Hepatitis C virus subtype 1b. In outline: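 Recombinant HCV NS5BCΔ21 (genotype 1b), homopolymeric poly rA/U12 template-primer. Read-out is radioactive UMP incorporated into nascent RNA. Dose-response at 8-10 compound concentrations, in duplicate, two independent experiments. IC50 interpolated from nonlinear regression fits; mean ± SD.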

The target in data set [2] is RNA-directed RNA polymerase (Hepacivirus hominis, UniProt O39930, P495L). Kind of data set: Inhibition of HCV NS5B polymerase P495L mutant assessed as inhibition of radioactive UMP incorporation into nascent RNA using […] template-primer after 1hr by liquid scintillation counting analysis. In outline: (§1)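 Mutant counterscreen with recombinant NS5BCΔ21 mutants: P495L (probe for TP-I site), M423T (TP-II), M414T (PP-I). Radioactive UMP incorporation into nascent RNA on poly rA/U12 template-primer, run as for wild-type. IC50 from dose-response curves by nonlinear regression; mean ± SD of at least two independent experiments in duplicate.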
Chain of RNA-directed RNA polymerase (Hepacivirus hominis, UniProt O39930, P495L) (O39930 entry or part of it P495L): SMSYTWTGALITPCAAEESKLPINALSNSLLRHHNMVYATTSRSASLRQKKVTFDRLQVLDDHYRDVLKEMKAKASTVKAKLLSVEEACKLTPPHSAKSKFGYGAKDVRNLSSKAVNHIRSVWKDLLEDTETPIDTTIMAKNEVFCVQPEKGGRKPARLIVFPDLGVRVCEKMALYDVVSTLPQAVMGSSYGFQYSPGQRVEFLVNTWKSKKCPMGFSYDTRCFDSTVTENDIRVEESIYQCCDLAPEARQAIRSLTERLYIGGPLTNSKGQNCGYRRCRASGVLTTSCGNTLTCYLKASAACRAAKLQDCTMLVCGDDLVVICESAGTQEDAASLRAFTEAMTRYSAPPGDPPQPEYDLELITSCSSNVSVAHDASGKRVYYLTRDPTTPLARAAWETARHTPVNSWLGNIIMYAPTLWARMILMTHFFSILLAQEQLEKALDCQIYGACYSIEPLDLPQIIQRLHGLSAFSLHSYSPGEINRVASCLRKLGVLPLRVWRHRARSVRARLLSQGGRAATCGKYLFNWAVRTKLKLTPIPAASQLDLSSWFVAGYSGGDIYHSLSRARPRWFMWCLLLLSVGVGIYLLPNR

For data set [3], the target named is RNA-directed RNA polymerase (Hepacivirus hominis, UniProt O39930, M414T). Kind of data set: Inhibition of HCV NS5B polymerase M414T mutant assessed as inhibition of radioactive UMP incorporation into nascent RNA using […] template-primer after 1hr by liquid scintillation counting analysis. In outline: as §1
Chain of RNA-directed RNA polymerase (Hepacivirus hominis, UniProt O39930, M414T) (O39930 entry or part of it M414T): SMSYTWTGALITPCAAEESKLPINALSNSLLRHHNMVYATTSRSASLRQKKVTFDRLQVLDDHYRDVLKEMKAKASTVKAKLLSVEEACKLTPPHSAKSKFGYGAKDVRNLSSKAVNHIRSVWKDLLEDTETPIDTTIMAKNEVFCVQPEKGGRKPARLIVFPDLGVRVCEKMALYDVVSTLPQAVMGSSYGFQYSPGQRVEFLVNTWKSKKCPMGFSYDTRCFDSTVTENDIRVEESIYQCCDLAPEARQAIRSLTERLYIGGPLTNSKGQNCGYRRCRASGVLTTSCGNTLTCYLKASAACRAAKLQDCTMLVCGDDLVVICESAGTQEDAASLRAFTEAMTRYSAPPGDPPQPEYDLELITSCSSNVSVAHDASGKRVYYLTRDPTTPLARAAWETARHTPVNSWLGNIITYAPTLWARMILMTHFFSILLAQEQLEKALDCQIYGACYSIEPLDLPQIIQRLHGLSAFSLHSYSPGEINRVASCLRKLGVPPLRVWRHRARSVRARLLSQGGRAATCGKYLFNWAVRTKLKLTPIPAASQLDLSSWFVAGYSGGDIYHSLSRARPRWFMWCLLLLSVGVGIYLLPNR
In data set [4] the target is RNA-directed RNA polymerase (Hepacivirus hominis, UniProt O39930, M423T). Kind of data set: Inhibition of HCV NS5B polymerase M423T mutant assessed as inhibition of radioactive UMP incorporation into nascent RNA using […] template-primer after 1hr by liquid scintillation counting analysis. Put shortly: as §1
Chain of RNA-directed RNA polymerase (Hepacivirus hominis, UniProt O39930, M423T) (O39930 entry or part of it M423T): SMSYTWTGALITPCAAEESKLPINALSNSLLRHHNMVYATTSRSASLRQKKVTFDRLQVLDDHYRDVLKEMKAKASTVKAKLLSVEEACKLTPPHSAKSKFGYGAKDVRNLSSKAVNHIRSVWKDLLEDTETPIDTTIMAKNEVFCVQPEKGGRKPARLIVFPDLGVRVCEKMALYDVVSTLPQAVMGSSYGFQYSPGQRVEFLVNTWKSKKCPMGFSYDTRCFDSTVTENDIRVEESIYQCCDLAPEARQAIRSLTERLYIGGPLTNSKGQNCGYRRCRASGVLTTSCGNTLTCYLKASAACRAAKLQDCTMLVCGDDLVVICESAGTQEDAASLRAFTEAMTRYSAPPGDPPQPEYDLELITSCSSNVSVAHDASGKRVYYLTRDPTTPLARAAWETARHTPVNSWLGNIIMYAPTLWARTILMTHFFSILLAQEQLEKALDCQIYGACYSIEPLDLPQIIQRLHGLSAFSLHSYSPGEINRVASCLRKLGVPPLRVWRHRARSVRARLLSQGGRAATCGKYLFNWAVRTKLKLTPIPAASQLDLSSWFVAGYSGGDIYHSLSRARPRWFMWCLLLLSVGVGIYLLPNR
Data set [5] deals with Hepacivirus hominis. Nature of the data set: Selectivity ratio of IC50 for HCV NS5B polymerase M414T mutant to IC50 for wild type HCV NS5B polymerase. Put shortly: (§2)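 Recombinant HCV NS5BCΔ21 (genotype 1b), wild type and the P495L, M423T and M414T mutants, each assayed for incorporation of radioactive UMP into nascent RNA on homopolymeric poly rA/U12 template-primer. IC50s came from nonlinear regression of dose-response curves (8-10 compound concentrations, duplicate, at least two independent experiments, mean ± SD). The ratio is mutant IC50 over wild-type IC50.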

The test system of data set [6] is Hepacivirus hominis. Nature of the data set: Selectivity ratio of IC50 for HCV NS5B polymerase P495L mutant to IC50 for wild type HCV NS5B polymerase. Put shortly:
as §2

In data set [7] the test system is Hepacivirus hominis. Nature of the data set: Selectivity ratio of IC50 for HCV NS5B polymerase M423T mutant to IC50 for wild type HCV NS5B polymerase. Put shortly: as §2
Data set [8] can be described thus: Cytotoxicity against human hepatoma cells. In kind it is cell-based.
The test system of data set [9] is Hepatitis C virus. Kind of data set: Antiviral activity against hepatitis C virus infected in human hepatoma cells assessed as inhibition of HCV replication at 100 uM. In kind it is functional, Hepacivirus hominis.

The pIC50 is −log10 of the IC50, conventionally taken in molar units. Take `O=C(O)[C@H](Cc1ccccc1)N1C(=O)/C(=C/c2cccc(Oc3ccc(F)cc3)c2)SC1=S`: the pIC50 in the data set with Hepatitis C virus [1] was 4.90.
On to `O=C(O)[C@@H](Cc1ccccc1)N1C(=O)/C(=C/c2cccc(Oc3ccc(Cl)cc3)c2)SC1=S`, for which, in the data set with Hepatitis C virus [1], the negative-log IC50 (pIC50) was 5.29.
On to `O=C(O)[C@H](Cc1ccccc1)N1C(=O)/C(=C/c2cccc(Oc3cccc(F)c3)c2)SC1=S`, for which the pIC50 with Hepatitis C virus [1] was 5.09.
For `O=C(O)[C@H](Cc1ccccc1)N1C(=O)/C(=C/c2cccc(OC/C=C\c3ccccc3)c2)SC1=S`, in the data set with Hepatitis C virus [1], the pIC50 is 5.19.
Still for that read-out and setting: the value for `O=C(O)[C@@H](Cc1ccccc1)N1C(=O)/C(=C/c2cccc(Oc3cccc(Cl)c3)c2)SC1=S` was 5.39.
In the case of `O=C(O)[C@H](Cc1ccccc1)N1C(=O)/C(=C/c2ccc(F)c(F)c2)SC1=S`, the negative-log IC50 (pIC50) in the data set on Hepatitis C virus [1] is 4.79.
Still for that read-out and setting: the figure for `O=C(O)[C@H](Cc1ccccc1)N1C(=O)/C(=C/c2cccc(Oc3ccccc3)c2)SC1=S` is 5.17; for `O=C(O)[C@H](Cc1ccccc1)N1C(=O)/C(=C/c2ccccc2Oc2ccccc2)SC1=S` it is 4.88.
With `O=C(O)[C@H](Cc1ccccc1)N1C(=O)/C(=C/c2cccc(Oc3ccc(Cl)c(Cl)c3)c2)SC1=S`, the pIC50 in [2] was 5.55; in [3], 4.32; in data set [4], 5.52; with Hepatitis C virus [1] it was 5.59. The Ratio IC50 was 16 with Hepacivirus hominis [5], < 1.5 with Hepacivirus hominis [6] and < 1.5 with Hepacivirus hominis [7].
`O=C(O)[C@H](Cc1ccccc1)N1C(=O)/C(=C/c2ccc(Cl)cc2)SC1=S`: the pIC50 in the data set on Hepatitis C virus [1] is 4.65.
In the case of `O=C(O)[C@H](Cc1ccccc1)N1C(=O)/C(=C/c2cc(F)cc(F)c2)SC1=S`, in the data set on Hepatitis C virus [1], the pIC50 is 4.59.
On the same count and under the same terms, the figure for `COc1ccc(Oc2cccc(/C=C3\SC(=S)N([C@@H](Cc4ccccc4)C(=O)O)C3=O)c2)cc1` is 5.08; for `O=C(O)[C@H](Cc1ccccc1)N1C(=O)/C(=C/c2ccc(Oc3ccccc3)cc2)SC1=S` it is 4.29; for `O=C(O)[C@H](Cc1ccccc1)N1C(=O)/C(=C/c2cccc(-c3ccccc3)c2)SC1=S` it is 4.78.
Consider `O=C(O)[C@H](Cc1ccccc1)N1C(=O)/C(=C/c2cccc(Oc3ccc(Cl)cc3)c2)SC1=S`, for which the pIC50 in [2] is 5.44; in data set [3], 4.25; in [4], 5.38; in the data set on Hepatitis C virus [1], 5.47. For the same compound, the values for the Ratio IC50 in the data set with Hepacivirus hominis [5], in the data set with Hepacivirus hominis [6] and in the data set on Hepacivirus hominis [7] were 16, < 1.5 and < 1.5, respectively.
For `O=C(O)[C@H](Cc1ccccc1)N1C(=O)/C(=C/c2cccc(Br)c2)SC1=S`, the pIC50 with Hepatitis C virus [1] is 5.13.
Take `O=C(O)[C@H](Cc1ccccc1)N1C(=O)/C(=C/c2cccc(Cl)c2)SC1=S`: in the data set on Hepatitis C virus [1], the negative logarithm of the IC50 (pIC50) is 4.58.
Take `O=C(O)[C@@H](Cc1ccccc1)N1C(=O)/C(=C/c2cccc(Oc3ccc(F)cc3)c2)SC1=S`: the pIC50 with Hepatitis C virus [1] was 4.99.
Still for that read-out and setting: the value for `O=C(c1ccccc1)c1cccc(/C=C2\SC(=S)N([C@@H](Cc3ccccc3)C(=O)O)C2=O)c1` was 4.95; that for `O=C(O)[C@H](Cc1ccccc1)N1C(=O)/C(=C/c2ccc(Br)cc2)SC1=S` was 4.93; that for `O=C(O)[C@H](Cc1ccccc1)N1C(=O)/C(=C/c2ccc(Cl)c(Cl)c2)SC1=S` was 4.71.
The same measure, in the same setting: the value for `N#Cc1cccc(/C=C2\SC(=S)N([C@@H](Cc3ccccc3)C(=O)O)C2=O)c1` was 4.51; that for `O=C(O)[C@H](Cc1ccccc1)N1C(=O)/C(=C/c2cccc(OCc3ccccc3)c2)SC1=S` was 4.66.
As a reminder, the inhibition is the relative decrease from the control value, in per cent. Turning to `O=C(O)[C@H](Cc1ccccc1)N1C(=O)/C(=C/c2cccc(Cc3ccccc3)c2)SC1=S`, the Activity entry in data set [8] is listed as “Non-toxic”. In addition, in the data set with Hepatitis C virus [9], the inhibition at 100 µM turned out to be 30%. The pIC50 with Hepatitis C virus [1] is 5.32.
For the compound `O=C(O)[C@@H](Cc1ccccc1)N1C(=O)/C(=C/c2cccc(Oc3ccccc3)c2)SC1=S`, the negative-log IC50 (pIC50) in the data set on Hepatitis C virus [1] was 4.71.
The same measure, in the same setting: the figure for `O=C(O)[C@H](Cc1ccccc1)N1C(=O)/C(=C/c2ccc(F)cc2)SC1=S` is 4.56; for `O=C(O)[C@@H](Cc1ccccc1)N1C(=O)/C(=C/c2cccc(Oc3ccc(Cl)c(Cl)c3)c2)SC1=S` it is 5.27; for `O=C(O)[C@H](Cc1ccccc1)N1C(=O)/C(=C/c2cccc(Oc3cccc(Cl)c3)c2)SC1=S` it is 5.39.
